Experimental data taken from ChEMBL document CHEMBL1122591, “(Imidazolylphenyl)formamidines. A structurally novel class of potent histamine H2 receptor antagonists” (J Med Chem, 1984).

Key:
[1] = molecular target: Histamine H2 receptor (Cavia porcellus) (UniProt P47747); experiment: Evaluated in vitro for histamine H2 receptor antagonist activity by using histamine-stimulated chronotropic response of the guinea pig atrium; type: functional, tissue-based; details: Cardiac atrium
Method in brief: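 A cumulative histamine concentration–response curve (rate) was then repeated with successive antagonist concentrations, each pre-incubated 30 min. Dose ratios compared histamine concentrations giving half-maximal stimulation with and without antagonist.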

[2] = test system: Rattus norvegicus; experiment: Compound was evaluated in vivo for the gastric antisecretory activity in the lumen perfused stomach of the anesthetized rat after iv administration; type: functional
Method in brief: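 Male Sprague–Dawley rats (250 g) were anesthetized with urethane (1 g/kg) and given a lumen-perfused stomach preparation. Acid secretion was driven by constant i.v. histamine infusion [1 mg/(kg h)]. ED50 was taken from the regression line of percent inhibition of acid output.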

[3] = Compound was evaluated for the ionization constant (pKa) by using potentiometric titration (ionization of end group); type: physicochemical
Method in brief: (§1)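 Potentiometric titration of the hydrochloride salt with water as solvent.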

[4] = Compound was evaluated for the ionization constant (pKa) by using potentiometric titration (ionization of imidazole group); type: physicochemical; method in brief: as §1

Sequence of Histamine H2 receptor (Cavia porcellus) (P47747 whole entry): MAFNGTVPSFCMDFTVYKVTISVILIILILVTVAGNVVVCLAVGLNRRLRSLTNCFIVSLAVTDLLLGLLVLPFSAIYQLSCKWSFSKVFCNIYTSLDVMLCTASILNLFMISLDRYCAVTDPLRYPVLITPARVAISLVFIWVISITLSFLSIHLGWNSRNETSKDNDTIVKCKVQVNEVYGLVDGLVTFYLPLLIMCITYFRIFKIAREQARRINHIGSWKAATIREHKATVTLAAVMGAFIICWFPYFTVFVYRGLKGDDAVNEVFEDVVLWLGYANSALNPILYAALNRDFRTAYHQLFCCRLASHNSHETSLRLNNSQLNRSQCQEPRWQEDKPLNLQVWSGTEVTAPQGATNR

Structure (SMILES)	Kb [1] [nM]	ED50 [2] [mg/kg]	pKa [3]	pKa [4]
C/N=C\Nc1ccc(-c2c[nH]cn2)cc1.Cl	1200	1.1		
Cl.N=C(N)c1cccc(-c2c[nH]cn2)c1	7200	10		
CCC/N=C/Nc1ccc(-c2c[nH]cn2)cc1.Cl	32	0.011		
NCCc1c[nH]cn1 [HISTAMINE]			9.81	6.07
CC(C)C/N=C/Nc1ccc(-c2c[nH]cn2)cc1.Cl	69	0.026		
C=CC/N=C/Nc1ccc(-c2c[nH]cn2)cc1.O=C(O)/C=C/C(=O)O	13	0.024		
CC(C)/N=C/Nc1ccc(-c2c[nH]cn2)cc1.Cl	24	0.019	8.88	5.58
CC(C)(C)/N=C/Nc1ccc(-c2c[nH]cn2)cc1.O=S(=O)(O)O		0.017		
C/N=C(/N)Nc1cccc(-c2c[nH]cn2)c1.Cl	4400	3.6		
CN/C(=N\CCSCc1nc[nH]c1C)NC#N [CIMETIDINE]		0.56	-0.4	
Cl.N=C(N)Nc1cccc(-c2c[nH]cn2)c1	5500	3.2		
CC/N=C/Nc1ccc(-c2c[nH]cn2)cc1.Cl	19	0.02		
CNC(=N)c1cccc(-c2c[nH]cn2)c1.Cl	8700	3.5		
